According to ChEMBL document CHEMBL1144684, “Evaluation of a series of naphthamides as potent, orally active vascular endothelial growth factor receptor-2 tyrosine kinase inhibitors” (J Med Chem, 2008):
Calls of active or inactive are those of the source. The calls are words filed in the database; no cut-off is given here.

Assays:
Calu-6 (Homo sapiens) [1] = assay: Antitumor activity in human Calu6 cell xenografted CD1 nu/nu mouse assessed as inhibition of tumor growth at 20 mg/kg, po qd for 14 days; details: Calu-6, po, 336 h, read-out: TGI
[2] = Half life in cynomolgus monkey at 2 mg/kg, po; assay type: ADME, organism-based, Macaca fascicularis; design: dose 2 mg/kg, route oral; details: in vivo
Method in brief: (§1)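 Compound given iv and po as single doses; vehicles: mouse iv PEG 400, po OraPlus; dog iv DMSO, po 1% Tween-80/2% HPMC/97% water; cynomolgus iv propylene glycol, po suspension.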

Mus musculus = assay: Cmax in human HT29 cell xenografted CD1 nu/nu mouse at 10 mg/kg, po qd; assay type: ADME, organism-based, HT-29; design: dose 10 mg/kg, route oral; details: in vivo
Liver microsomes [3] = assay: Metabolic stability assessed as covalent binding in presence of NADPH and GSH in human liver microsomes at 10 uM after 1 hr; assay type: ADME, Microsome
Method in brief: (§2)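 14C-labelled compound at 10 µM with human or rat liver microsomes (1 mg/mL) in 0.1 M potassium phosphate pH 7.4, with or without 1 mM NADPH and 1 mM glutathione, 60 min; quenched with ice-cold acetonitrile. Pellet washed with 80% methanol and ethanol/ether, solubilized, protein by BCA, radioactivity by scintillation counting.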

[4] = AUC in VEGF-soaked disk implanted in Sprague-Dawley rat; assay type: ADME, organism-based; details: plasma
[5] = Volume of distribution at steady state in dog at 0.5 mg/kg, iv; assay type: ADME, organism-based, Canis lupus familiaris; design: dose 0.5 mg/kg, route intravenous; details: in vivo, read-out: Vdss
Method in brief: (§3)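 Intravenous dosing of male/unspecified animals per species; vehicles: mouse 2 mg/kg in Peg 400, dog 0.5 mg/kg in DMSO, cynomolgus monkey 0.5 mg/kg in propylene glycol. Parameters from plasma concentration–time data by noncompartmental analysis.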

[6] = target: Tyrosine-protein kinase Lyn (Homo sapiens, UniProt P07948); assay: Inhibition of Lyn
Sequence of Tyrosine-protein kinase Lyn (P07948 whole entry): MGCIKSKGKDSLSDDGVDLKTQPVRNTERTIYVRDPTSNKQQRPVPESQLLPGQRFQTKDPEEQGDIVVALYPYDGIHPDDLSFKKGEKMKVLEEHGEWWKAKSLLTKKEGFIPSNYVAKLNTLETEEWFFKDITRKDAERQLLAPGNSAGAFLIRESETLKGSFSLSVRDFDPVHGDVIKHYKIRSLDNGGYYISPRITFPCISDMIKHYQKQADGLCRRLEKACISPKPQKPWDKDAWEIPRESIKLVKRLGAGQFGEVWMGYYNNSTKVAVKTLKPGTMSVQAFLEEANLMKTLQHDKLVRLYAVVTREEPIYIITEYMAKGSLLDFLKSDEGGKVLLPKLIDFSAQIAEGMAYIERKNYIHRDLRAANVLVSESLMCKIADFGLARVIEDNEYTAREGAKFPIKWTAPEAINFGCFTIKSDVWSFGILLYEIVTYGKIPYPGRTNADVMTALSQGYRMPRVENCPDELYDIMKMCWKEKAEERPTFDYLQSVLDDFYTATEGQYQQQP

Liver microsomes [7] = assay: Metabolic stability assessed as covalent binding in absence of NADPH in human liver microsomes at 10 uM after 1 hr; assay type: ADME, Microsome
Method in brief: as §2

[8] = AUC (0 to 24 hrs) in cynomolgus monkey at 2 mg/kg, po; assay type: ADME, organism-based, Macaca fascicularis; design: time < 24 hr, dose 2 mg/kg, route oral; details: plasma
Method in brief: as §1

[9] = Mean residence time in mouse at 2 mg/kg, iv; assay type: ADME, organism-based; design: dose 2 mg/kg, route intravenous; details: in vivo
Method in brief: as §3

[10] = Intrinsic clearance in rat liver microsomes at 1 uM; assay type: ADME, Microsome; details: read-out: Stability
Method in brief: (§4)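 Human or rat liver microsomes (0.25 mg protein/mL) with 1 mM NADPH, 2 mM MgCl2 in 50 mM potassium phosphate pH 7.4 at 37 °C; compound 1 µM final. Sampled 0–40 min into acetonitrile, LC-MS/MS; ln % remaining vs time slope gives T1/2; CLint = (0.693/T1/2)/0.25 mg/mL.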

[11] = Intrinsic clearance in human liver microsomes at 1 uM; assay type: ADME, Microsome; details: read-out: Stability
Method in brief: as §4

[12] = Volume of distribution at steady state in cynomolgus monkey at 0.5 mg/kg, iv; assay type: ADME, organism-based, Macaca fascicularis; design: dose 0.5 mg/kg, route intravenous; details: in vivo, read-out: Vdss
Method in brief: as §3

HT-29 = assay: Antitumor activity in human HT29 cells xenografted CD1 nu/nu mouse assessed as inhibition of tumor growth at 3 mg/kg, po qd for 14 days; assay type: functional; details: HT-29, 336 h, read-out: TGI
Method in brief: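 Female CD-1 nu/nu mice, 4–8 weeks, implanted sc in hind flank with 1 × 10^7 HT29 (DMEM high glucose, 5% FBS) or Calu-6 (RPMI 1640, 10% FBS) cells; treatment began at 13–14 days (~300 mm3). Methanesulfonate salt given po qd in OraPlus for 14 days; caliper volumes twice weekly; n = 10/group; RMANOVA with Scheffé test.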

[13] = Clearance in Sprague-Dawley rat at 0.5 mg/kg, iv; assay type: ADME, organism-based; design: dose 0.5 mg/kg, route intravenous; details: in vivo
Method in brief: (§5)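 Male Sprague–Dawley rats dosed iv via femoral vein as DMSO solution (1 or 0.5 mg/kg) or po by gavage as OraPlus suspension (pH 2.0–2.2 with methanesulfonic acid; 10 or 2 mg/kg). Serial jugular blood over 12–24 h; plasma acetonitrile precipitation, LC-MS/MS (MRM) with internal standard; noncompartmental parameters.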

[14] = Protein binding in cynomolgus monkey plasma; assay type: ADME, cell-free, Macaca fascicularis; details: read-out: PPB (converted)
[15] = Half life in dog at 0.5 mg/kg, po; assay type: ADME, organism-based, Canis lupus familiaris; design: dose 0.5 mg/kg, route oral; details: in vivo
Method in brief: as §1

[16] = Oral bioavailability in dog at 0.5 mg/kg, po; assay type: ADME, organism-based, Canis lupus familiaris; details: in vivo
Method in brief: (§6)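 Oral suspension dosing; vehicles: mouse 10 mg/kg in OraPlus, dog 0.5 mg/kg in 1% Tween-80/2% HPMC/97% water, cynomolgus monkey 2 mg/kg.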

[17] = target: Receptor-type tyrosine-protein kinase FLT3 (Homo sapiens) (UniProt P36888); assay: Inhibition of Flt3
Sequence of Receptor-type tyrosine-protein kinase FLT3 (Homo sapiens) (P36888 whole entry): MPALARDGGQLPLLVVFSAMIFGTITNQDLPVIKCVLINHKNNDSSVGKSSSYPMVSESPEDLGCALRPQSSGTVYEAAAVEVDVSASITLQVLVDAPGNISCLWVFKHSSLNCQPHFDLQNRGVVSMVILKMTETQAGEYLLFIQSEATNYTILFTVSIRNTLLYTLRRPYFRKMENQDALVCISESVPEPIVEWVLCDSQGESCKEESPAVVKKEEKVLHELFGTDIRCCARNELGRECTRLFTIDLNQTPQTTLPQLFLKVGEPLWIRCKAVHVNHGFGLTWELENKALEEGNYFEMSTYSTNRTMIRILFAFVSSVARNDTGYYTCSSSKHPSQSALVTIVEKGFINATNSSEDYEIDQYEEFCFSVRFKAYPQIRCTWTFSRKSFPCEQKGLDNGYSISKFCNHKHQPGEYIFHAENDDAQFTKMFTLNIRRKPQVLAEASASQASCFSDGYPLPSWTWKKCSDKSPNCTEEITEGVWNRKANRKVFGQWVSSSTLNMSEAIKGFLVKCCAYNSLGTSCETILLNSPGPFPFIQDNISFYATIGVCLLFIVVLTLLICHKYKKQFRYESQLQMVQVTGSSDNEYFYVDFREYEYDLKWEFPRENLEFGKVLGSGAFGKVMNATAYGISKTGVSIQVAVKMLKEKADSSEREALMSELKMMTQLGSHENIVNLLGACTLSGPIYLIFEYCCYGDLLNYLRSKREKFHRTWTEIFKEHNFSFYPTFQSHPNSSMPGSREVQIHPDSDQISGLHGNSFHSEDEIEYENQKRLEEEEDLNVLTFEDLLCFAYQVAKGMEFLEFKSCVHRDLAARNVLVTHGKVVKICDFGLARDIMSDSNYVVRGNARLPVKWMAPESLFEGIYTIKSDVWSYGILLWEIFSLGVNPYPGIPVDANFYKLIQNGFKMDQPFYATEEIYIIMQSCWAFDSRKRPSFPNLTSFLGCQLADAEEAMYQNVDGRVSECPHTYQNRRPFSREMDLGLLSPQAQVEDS

[18] = Protein binding in dog plasma; assay type: ADME, organism-based, Canis lupus familiaris; details: read-out: PPB (converted)
Method in brief: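 Compound spiked into plasma at 5 µg/mL (12.9 µM) from a DMSO stock, incubated 37 °C 15 min, then ultracentrifuged 3 h at 37 °C. Supernatant below lipid layer measured by LC-MS (n = 6) against QC in plasma filtrate; % bound = 1 − (centrifuged concentration / mean QC) × 100.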

[19] = Cmax in Sprague-Dawley rat at 2 mg/kg, po; assay type: ADME, organism-based; design: dose 2 mg/kg, route oral; details: in vivo
Method in brief: as §5

Aurora kinase A = target: T1, Aurora kinase A (Homo sapiens, UniProt O14965); assay: Inhibition of Aurora A
T1 sequence (O14965 whole entry): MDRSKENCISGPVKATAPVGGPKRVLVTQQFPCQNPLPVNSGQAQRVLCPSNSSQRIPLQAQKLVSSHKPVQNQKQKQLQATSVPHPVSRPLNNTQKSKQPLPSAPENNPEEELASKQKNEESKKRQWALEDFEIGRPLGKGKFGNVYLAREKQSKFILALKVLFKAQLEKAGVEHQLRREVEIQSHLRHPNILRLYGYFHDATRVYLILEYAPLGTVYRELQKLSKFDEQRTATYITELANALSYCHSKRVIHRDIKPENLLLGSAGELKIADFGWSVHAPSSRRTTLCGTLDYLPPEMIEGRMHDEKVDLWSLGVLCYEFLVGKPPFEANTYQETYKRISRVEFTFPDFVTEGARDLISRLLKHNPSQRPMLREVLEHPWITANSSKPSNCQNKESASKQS

[20] = target: Macrophage colony-stimulating factor 1 receptor (Homo sapiens) (UniProt P07333); assay: Inhibition of c-fms
Sequence of Macrophage colony-stimulating factor 1 receptor (Homo sapiens) (P07333 whole entry): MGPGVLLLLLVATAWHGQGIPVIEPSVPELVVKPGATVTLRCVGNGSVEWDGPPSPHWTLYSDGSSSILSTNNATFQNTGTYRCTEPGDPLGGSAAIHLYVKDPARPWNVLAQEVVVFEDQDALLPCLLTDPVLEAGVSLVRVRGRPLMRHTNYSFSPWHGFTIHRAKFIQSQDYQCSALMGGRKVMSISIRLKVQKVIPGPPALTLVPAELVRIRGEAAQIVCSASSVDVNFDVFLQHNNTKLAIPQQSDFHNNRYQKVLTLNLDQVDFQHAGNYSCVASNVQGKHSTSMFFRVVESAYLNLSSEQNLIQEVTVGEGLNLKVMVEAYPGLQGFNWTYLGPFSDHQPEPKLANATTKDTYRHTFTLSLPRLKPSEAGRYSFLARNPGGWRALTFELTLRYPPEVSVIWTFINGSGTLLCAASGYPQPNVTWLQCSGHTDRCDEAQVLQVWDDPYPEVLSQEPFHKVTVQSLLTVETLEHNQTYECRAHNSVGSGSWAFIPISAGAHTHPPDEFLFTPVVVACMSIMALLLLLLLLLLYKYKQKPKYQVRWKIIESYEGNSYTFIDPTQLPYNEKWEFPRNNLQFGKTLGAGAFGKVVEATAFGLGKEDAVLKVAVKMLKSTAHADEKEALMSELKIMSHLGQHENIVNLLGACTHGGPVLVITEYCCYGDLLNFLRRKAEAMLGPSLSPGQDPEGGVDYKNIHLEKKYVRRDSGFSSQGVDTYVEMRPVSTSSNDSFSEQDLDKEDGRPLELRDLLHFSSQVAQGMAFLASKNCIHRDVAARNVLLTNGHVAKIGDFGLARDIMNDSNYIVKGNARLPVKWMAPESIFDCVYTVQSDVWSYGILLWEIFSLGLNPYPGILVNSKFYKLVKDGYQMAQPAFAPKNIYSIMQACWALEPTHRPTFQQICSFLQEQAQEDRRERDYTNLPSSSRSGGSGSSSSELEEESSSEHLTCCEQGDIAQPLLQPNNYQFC

Calu-6 (Homo sapiens) [21] = assay: Antitumor activity in human Calu6 cell xenografted CD1 nu/nu mouse assessed as inhibition of tumor growth at 60 mg/kg, po qd for 14 days; details: Calu-6, po, 336 h, read-out: TGI
[22] = Tmax in dog at 0.5 mg/kg, po; assay type: ADME, organism-based, Canis lupus familiaris; design: dose 0.5 mg/kg, route oral; details: in vivo
Method in brief: as §6

[23] = AUC (0 to infinity) in Sprague-Dawley rat at 2 mg/kg, po; assay type: ADME, organism-based; design: time infinity, dose 2 mg/kg, route oral; details: plasma
Method in brief: as §5

[24] = Oral bioavailability in Sprague-Dawley rat at 2 mg/kg; assay type: ADME, organism-based; details: in vivo
Method in brief: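 Male Sprague–Dawley rats dosed iv at 0.5 mg/kg as DMSO solution or po at 2 mg/kg as suspension in 100% OraPlus. Serial jugular blood, plasma LC-MS/MS quantitation, noncompartmental analysis.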

[25] = target: Tyrosine-protein kinase Lck (Homo sapiens, UniProt P06239); assay: Inhibition of Lck
Sequence of Tyrosine-protein kinase Lck (P06239 whole entry): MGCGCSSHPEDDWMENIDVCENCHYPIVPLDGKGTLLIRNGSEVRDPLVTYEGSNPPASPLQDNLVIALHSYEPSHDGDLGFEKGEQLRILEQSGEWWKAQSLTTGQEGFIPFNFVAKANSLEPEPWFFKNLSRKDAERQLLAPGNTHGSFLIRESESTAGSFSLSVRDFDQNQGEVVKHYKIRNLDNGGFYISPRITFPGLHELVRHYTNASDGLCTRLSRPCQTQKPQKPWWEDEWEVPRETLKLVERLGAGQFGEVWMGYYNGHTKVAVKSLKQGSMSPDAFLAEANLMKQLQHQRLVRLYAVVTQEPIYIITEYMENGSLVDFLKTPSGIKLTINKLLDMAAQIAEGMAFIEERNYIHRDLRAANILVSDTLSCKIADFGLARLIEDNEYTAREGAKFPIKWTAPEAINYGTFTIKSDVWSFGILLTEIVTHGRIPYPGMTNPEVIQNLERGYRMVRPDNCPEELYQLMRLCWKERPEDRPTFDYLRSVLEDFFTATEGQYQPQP

HUVEC = assay: Inhibition of VEGF-induced proliferation of HUVEC; assay type: functional, cell-based; details: Homo sapiens
Angiopoietin-1 receptor = Angiopoietin-1 receptor (Homo sapiens, UniProt Q02763); assay: Inhibition of Tie2
Sequence of Angiopoietin-1 receptor (Q02763 whole entry): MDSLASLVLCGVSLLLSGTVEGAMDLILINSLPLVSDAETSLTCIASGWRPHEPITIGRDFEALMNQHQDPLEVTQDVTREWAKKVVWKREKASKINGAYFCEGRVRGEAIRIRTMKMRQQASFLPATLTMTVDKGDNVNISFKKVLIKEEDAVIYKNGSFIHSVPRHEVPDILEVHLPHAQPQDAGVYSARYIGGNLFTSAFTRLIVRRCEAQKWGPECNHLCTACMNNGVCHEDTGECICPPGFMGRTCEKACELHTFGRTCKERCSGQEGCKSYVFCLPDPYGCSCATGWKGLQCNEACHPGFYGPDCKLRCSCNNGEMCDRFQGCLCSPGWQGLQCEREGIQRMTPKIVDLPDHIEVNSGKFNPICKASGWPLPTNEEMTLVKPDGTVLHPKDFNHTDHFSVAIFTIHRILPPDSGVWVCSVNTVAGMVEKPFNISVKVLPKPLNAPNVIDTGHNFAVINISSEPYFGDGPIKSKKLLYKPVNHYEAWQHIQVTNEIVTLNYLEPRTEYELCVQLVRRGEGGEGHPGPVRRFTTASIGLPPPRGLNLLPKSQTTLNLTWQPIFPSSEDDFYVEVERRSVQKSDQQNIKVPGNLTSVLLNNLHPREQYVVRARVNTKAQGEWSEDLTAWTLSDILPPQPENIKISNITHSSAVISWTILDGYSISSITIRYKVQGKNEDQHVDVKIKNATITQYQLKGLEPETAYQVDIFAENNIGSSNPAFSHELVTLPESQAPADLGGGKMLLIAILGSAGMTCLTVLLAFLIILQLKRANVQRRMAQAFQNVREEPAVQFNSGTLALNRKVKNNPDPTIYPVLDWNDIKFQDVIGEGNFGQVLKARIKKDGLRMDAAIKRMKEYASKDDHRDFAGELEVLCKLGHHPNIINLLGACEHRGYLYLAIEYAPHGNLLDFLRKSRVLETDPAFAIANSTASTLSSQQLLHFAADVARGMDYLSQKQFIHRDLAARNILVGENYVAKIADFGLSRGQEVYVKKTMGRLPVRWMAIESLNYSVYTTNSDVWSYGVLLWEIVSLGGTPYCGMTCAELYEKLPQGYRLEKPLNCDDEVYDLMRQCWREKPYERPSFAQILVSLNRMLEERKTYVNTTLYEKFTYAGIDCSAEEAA

SMILES: COc1cc2nccc(Oc3ccc4c(C(N)=O)cccc4c3)c2cc1OC
- inhibition in vivo at 20 mg/kg (Calu-6 (Homo sapiens) [1]): 85%
- half-life [2]: 13 h
- Cmax (Mus musculus): 1300 nM
- Stability (Liver microsomes [3]): 3.2 pmol/mg/h
- AUC [4]: 0.48 µM·h
- Vd [5]: 1.86 L/kg
- IC50 [6]: 88 nM
- Stability (Liver microsomes [7]): 14 pmol/mg/h
- AUC(0-t) at 24 h [8]: 1360 ng·h/mL
- MRT [9]: 2.3 h
- microsomal CLint at 1 µM [10]: 32 µL/min/mg
- microsomal CLint at 1 µM [11]: 7 µL/min/mg
- Vd [12]: 6.82 L/kg
- inhibition in vivo at 3 mg/kg (HT-29): 51%
- clearance [13]: 3.73 mL/min/kg
- fraction unbound [14]: 0.008
- half-life [15]: 16 h
- bioavailability [16]: 73%
- Activity [17]: inactive
- fraction unbound [18]: 0.038
- Cmax [19]: 1690 ng/mL
- IC50 (Aurora kinase A): 5000 nM
- Activity [20]: Active
- inhibition in vivo at 60 mg/kg (Calu-6 (Homo sapiens) [21]): 88%
- Tmax [22]: 0.75 h
- AUC(0-inf) [23]: 8450 ng·h/mL
- bioavailability [24]: 96%
- IC50 [25]: 300 nM
- IC50 (HUVEC): 2.1 nM
- IC50 (Angiopoietin-1 receptor): 25000 nM
